Measurements from ChEMBL document CHEMBL1157552, “Antimalarial and antitubercular nostocarboline and eudistomin derivatives: synthesis, in vitro and in vivo biological evaluation” (Bioorg Med Chem, 2010).
Counter-ions that a name gives are not always drawn.

System: L6
Experiment: Cytotoxicity against rat L6 cells
Type: cell-based
Details: not given
Work on `Fc1ccc(C[n+]2ccc3c(c2)[nH]c2c(Br)cccc23)cc1` yielded an IC50 of 17.5 µM. Compound `Brc1ccc2[nH]c3c[n+](CCCc4ccccc4)ccc3c2c1` has an IC50 of 27.5 µM. Work on `Fc1ccc(C[n+]2ccc3c(c2)[nH]c2ccc(Cl)cc23)cc1` yielded an IC50 of 111 µM. `Brc1ccc2[nH]c3c[n+](Cc4ccccc4)ccc3c2c1` gave an IC50 of 61.6 µM. `C=CC[n+]1ccc2c(c1)[nH]c1ccc(Cl)cc12` gave an IC50 of 126 µM. Compound `CCCC[n+]1ccc2c(c1)[nH]c1ccc(Br)cc12` has an IC50 of 68.7 µM. With `O=[N+]([O-])c1ccc(C[n+]2ccc3c(c2)[nH]c2ccc(Br)cc23)cc1` the IC50 was 18.1 µM. `Fc1cccc(C[n+]2ccc3c(c2)[nH]c2ccc(Br)cc23)c1` showed an IC50 of 41.5 µM. With `CC[n+]1ccc2c(c1)[nH]c1c(Br)cccc12` the IC50 was 153 µM. `Clc1ccc2[nH]c3c[n+](CCCc4ccccc4)ccc3c2c1` showed an IC50 of 71.3 µM. In the case of `Fc1ccc(C[n+]2ccc3c(c2)[nH]c2ccc(Br)cc23)cc1`, the IC50 is reported as 22.6 µM. With `Clc1ccc2[nH]c3c[n+](Cc4ccccc4)ccc3c2c1` the IC50 was 27 µM. For `O=[N+]([O-])c1ccc(C[n+]2ccc3c(c2)[nH]c2ccc(Cl)cc23)cc1`, the IC50 was 42.2 µM. `Brc1cccc2c1[nH]c1c[n+](Cc3ccc4ccccc4c3)ccc12` gave an IC50 of 3.7 µM. `CCCC[n+]1ccc2c(c1)[nH]c1ccc(Cl)cc12` gave an IC50 of 74 µM.

System: Trypanosoma brucei rhodesiense
Experiment: Antiparasitic activity against Trypanosoma brucei rhodesiense STIB 900
Type: functional, organism-based
Details: not given
Method in brief: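 Tested against bloodstream forms of STIB 900.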
Work on `Fc1ccc(C[n+]2ccc3c(c2)[nH]c2c(Br)cccc23)cc1` yielded an IC50 of 3.8 µM. With `Brc1ccc2[nH]c3c[n+](CCCc4ccccc4)ccc3c2c1` the IC50 was 4.5 µM. For `Fc1ccc(C[n+]2ccc3c(c2)[nH]c2ccc(Cl)cc23)cc1`, the IC50 was 18.1 µM. With `Brc1ccc2[nH]c3c[n+](Cc4ccccc4)ccc3c2c1` the IC50 was 5.2 µM. In the case of `C=CC[n+]1ccc2c(c1)[nH]c1ccc(Cl)cc12`, the IC50 is reported as 33.5 µM. Compound `CCCC[n+]1ccc2c(c1)[nH]c1ccc(Br)cc12` has an IC50 of 11.7 µM. In the case of `O=[N+]([O-])c1ccc(C[n+]2ccc3c(c2)[nH]c2ccc(Br)cc23)cc1`, the IC50 is reported as 10.8 µM. With `Fc1cccc(C[n+]2ccc3c(c2)[nH]c2ccc(Br)cc23)c1` the IC50 was 5.6 µM. `CC[n+]1ccc2c(c1)[nH]c1c(Br)cccc12` gave an IC50 of 25 µM. For `Clc1ccc2[nH]c3c[n+](CCCc4ccccc4)ccc3c2c1`, the IC50 was 6.2 µM. For `Fc1ccc(C[n+]2ccc3c(c2)[nH]c2ccc(Br)cc23)cc1`, the IC50 was 4.7 µM. `Clc1ccc2[nH]c3c[n+](Cc4ccccc4)ccc3c2c1` showed an IC50 of 6.2 µM. `O=[N+]([O-])c1ccc(C[n+]2ccc3c(c2)[nH]c2ccc(Cl)cc23)cc1` gave an IC50 of 21.3 µM. With `Brc1cccc2c1[nH]c1c[n+](Cc3ccc4ccccc4c3)ccc12` the IC50 was 4.4 µM. `CCCC[n+]1ccc2c(c1)[nH]c1ccc(Cl)cc12` showed an IC50 of 11.6 µM.

System: not listed separately
Experiment: Selectivity ratio of IC50 for rat L6 cells to IC50 for Plasmodium falciparum K1
Type: ADME, cell-based
Details: L6 cells (cytotoxicity) versus Plasmodium falciparum K1, read-out: Ratio IC50
`O=C1c2ccccc2-[n+]2ccc3c([nH]c4ccccc43)c21` [FASCAPLYSIN CHLORIDE] showed a selectivity ratio of 50. Work on `Fc1ccc(C[n+]2ccc3c(c2)[nH]c2c(Br)cccc23)cc1` yielded a selectivity ratio of 5. Work on `Brc1ccc2[nH]c3c[n+](CCCc4ccccc4)ccc3c2c1` yielded a selectivity ratio of 60. With `Fc1ccc(C[n+]2ccc3c(c2)[nH]c2ccc(Cl)cc23)cc1` the selectivity ratio was 24. Work on `C[n+]1ccc2c(c1)[nH]c1ccccc12` [NORMELINONINE F] yielded a selectivity ratio greater than 853. `Brc1ccc2[nH]c3c[n+](Cc4ccccc4)ccc3c2c1` showed a selectivity ratio of 26. With `C[n+]1c2ccccc2cc2[n-]c3ccccc3c21` [CRYPTOLEPINE HYDROCHLORIDE] the selectivity ratio was 9. For `C=CC[n+]1ccc2c(c1)[nH]c1ccc(Cl)cc12`, the selectivity ratio was 152. With `CCCC[n+]1ccc2c(c1)[nH]c1ccc(Br)cc12` the selectivity ratio was 60. For `O=[N+]([O-])c1ccc(C[n+]2ccc3c(c2)[nH]c2ccc(Br)cc23)cc1`, the selectivity ratio was 14. For `Fc1cccc(C[n+]2ccc3c(c2)[nH]c2ccc(Br)cc23)c1`, the selectivity ratio was 19. For `CC[n+]1ccc2c(c1)[nH]c1c(Br)cccc12`, the selectivity ratio was 23. For `Clc1ccc2[nH]c3c[n+](CCCc4ccccc4)ccc3c2c1`, the selectivity ratio was 44. For `Fc1ccc(C[n+]2ccc3c(c2)[nH]c2ccc(Br)cc23)cc1`, the selectivity ratio was 13. Work on `Clc1ccc2[nH]c3c[n+](Cc4ccccc4)ccc3c2c1` yielded a selectivity ratio of 9. `O=[N+]([O-])c1ccc(C[n+]2ccc3c(c2)[nH]c2ccc(Cl)cc23)cc1` gave a selectivity ratio of 19. With `C[n+]1cc2[nH]c3ccccc3c2c2ccccc21` [ISONEOCRYPTOLEPINE] the selectivity ratio was 18. With `Brc1cccc2c1[nH]c1c[n+](Cc3ccc4ccccc4c3)ccc12` the selectivity ratio was 7. Compound `CCCC[n+]1ccc2c(c1)[nH]c1ccc(Cl)cc12` has a selectivity ratio of 46.

System: Plasmodium falciparum
Experiment: Antiparasitic activity against Plasmodium falciparum K1
Type: functional, organism-based
Details: not given
Method in brief: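 Tested against erythrocytic stages of the K1 strain.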
`O=C1c2ccccc2-[n+]2ccc3c([nH]c4ccccc43)c21` [FASCAPLYSIN CHLORIDE] showed an IC50 of 0.184 µM. In the case of `Fc1ccc(C[n+]2ccc3c(c2)[nH]c2c(Br)cccc23)cc1`, the IC50 is reported as 3.28 µM. With `Brc1ccc2[nH]c3c[n+](CCCc4ccccc4)ccc3c2c1` the IC50 was 0.459 µM. For `Fc1ccc(C[n+]2ccc3c(c2)[nH]c2ccc(Cl)cc23)cc1`, the IC50 was 4.67 µM. `Brc1ccc2[nH]c3c[n+](Cc4ccccc4)ccc3c2c1` showed an IC50 of 2.37 µM. With `C=CC[n+]1ccc2c(c1)[nH]c1ccc(Cl)cc12` the IC50 was 0.831 µM. For `CCCC[n+]1ccc2c(c1)[nH]c1ccc(Br)cc12`, the IC50 was 1.15 µM. For `O=[N+]([O-])c1ccc(C[n+]2ccc3c(c2)[nH]c2ccc(Br)cc23)cc1`, the IC50 was 1.33 µM. Compound `Fc1cccc(C[n+]2ccc3c(c2)[nH]c2ccc(Br)cc23)c1` has an IC50 of 2.15 µM. For `CC[n+]1ccc2c(c1)[nH]c1c(Br)cccc12`, the IC50 was 6.62 µM. Work on `Clc1ccc2[nH]c3c[n+](CCCc4ccccc4)ccc3c2c1` yielded an IC50 of 1.61 µM. For `Fc1ccc(C[n+]2ccc3c(c2)[nH]c2ccc(Br)cc23)cc1`, the IC50 was 1.76 µM. `Clc1ccc2[nH]c3c[n+](Cc4ccccc4)ccc3c2c1` showed an IC50 of 3 µM. With `O=[N+]([O-])c1ccc(C[n+]2ccc3c(c2)[nH]c2ccc(Cl)cc23)cc1` the IC50 was 2.21 µM. `Brc1cccc2c1[nH]c1c[n+](Cc3ccc4ccccc4c3)ccc12` showed an IC50 of 0.502 µM. `CCCC[n+]1ccc2c(c1)[nH]c1ccc(Cl)cc12` showed an IC50 of 1.62 µM.

System: Trypanosoma cruzi
Experiment: Antiparasitic activity against Trypanosoma cruzi Tulahuen C2C4
Type: functional, organism-based
Details: not given
Method in brief: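 Tested against Tulahuen C2C4 amastigotes grown in L6 rat skeletal myoblasts.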
Work on `Fc1ccc(C[n+]2ccc3c(c2)[nH]c2c(Br)cccc23)cc1` yielded an IC50 of 28.7 µM. Compound `Brc1ccc2[nH]c3c[n+](CCCc4ccccc4)ccc3c2c1` has an IC50 of 12.6 µM. Compound `Fc1ccc(C[n+]2ccc3c(c2)[nH]c2ccc(Cl)cc23)cc1` has an IC50 of 87.7 µM. In the case of `Brc1ccc2[nH]c3c[n+](Cc4ccccc4)ccc3c2c1`, the IC50 is reported as 16.3 µM. Work on `C=CC[n+]1ccc2c(c1)[nH]c1ccc(Cl)cc12` yielded an IC50 of 57.8 µM. For `CCCC[n+]1ccc2c(c1)[nH]c1ccc(Br)cc12`, the IC50 was 35.3 µM. In the case of `O=[N+]([O-])c1ccc(C[n+]2ccc3c(c2)[nH]c2ccc(Br)cc23)cc1`, the IC50 is reported as 14.1 µM. `Fc1cccc(C[n+]2ccc3c(c2)[nH]c2ccc(Br)cc23)c1` showed an IC50 of 25.9 µM. Work on `CC[n+]1ccc2c(c1)[nH]c1c(Br)cccc12` yielded an IC50 of 170 µM. `Clc1ccc2[nH]c3c[n+](CCCc4ccccc4)ccc3c2c1` gave an IC50 of 20.9 µM. Compound `Fc1ccc(C[n+]2ccc3c(c2)[nH]c2ccc(Br)cc23)cc1` has an IC50 of 13.3 µM. Work on `Clc1ccc2[nH]c3c[n+](Cc4ccccc4)ccc3c2c1` yielded an IC50 of 24.6 µM. For `O=[N+]([O-])c1ccc(C[n+]2ccc3c(c2)[nH]c2ccc(Cl)cc23)cc1`, the IC50 was 32.8 µM. In the case of `Brc1cccc2c1[nH]c1c[n+](Cc3ccc4ccccc4c3)ccc12`, the IC50 is reported as 7.9 µM. In the case of `CCCC[n+]1ccc2c(c1)[nH]c1ccc(Cl)cc12`, the IC50 is reported as 104 µM.

System: Leishmania donovani
Experiment: Antiparasitic activity against Leishmania donovani MHOM-ET-67/L82 axenic amastigotes
Type: functional, organism-based
Details: not given
`Fc1ccc(C[n+]2ccc3c(c2)[nH]c2c(Br)cccc23)cc1` gave an IC50 of 53.4 µM. With `Brc1ccc2[nH]c3c[n+](CCCc4ccccc4)ccc3c2c1` the IC50 was 20.4 µM. `Fc1ccc(C[n+]2ccc3c(c2)[nH]c2ccc(Cl)cc23)cc1` showed an IC50 of 110 µM. Compound `Brc1ccc2[nH]c3c[n+](Cc4ccccc4)ccc3c2c1` has an IC50 of 21.2 µM. For `C=CC[n+]1ccc2c(c1)[nH]c1ccc(Cl)cc12`, the IC50 was 196 µM. `CCCC[n+]1ccc2c(c1)[nH]c1ccc(Br)cc12` gave an IC50 of 35.1 µM. With `O=[N+]([O-])c1ccc(C[n+]2ccc3c(c2)[nH]c2ccc(Br)cc23)cc1` the IC50 was 38.2 µM. Work on `Fc1cccc(C[n+]2ccc3c(c2)[nH]c2ccc(Br)cc23)c1` yielded an IC50 of 11 µM. `CC[n+]1ccc2c(c1)[nH]c1c(Br)cccc12` gave an IC50 greater than 223 µM. With `Clc1ccc2[nH]c3c[n+](CCCc4ccccc4)ccc3c2c1` the IC50 was 18.6 µM. `Fc1ccc(C[n+]2ccc3c(c2)[nH]c2ccc(Br)cc23)cc1` showed an IC50 of 16.4 µM. Work on `Clc1ccc2[nH]c3c[n+](Cc4ccccc4)ccc3c2c1` yielded an IC50 of 113 µM. In the case of `O=[N+]([O-])c1ccc(C[n+]2ccc3c(c2)[nH]c2ccc(Cl)cc23)cc1`, the IC50 is reported as 146 µM. Work on `Brc1cccc2c1[nH]c1c[n+](Cc3ccc4ccccc4c3)ccc12` yielded an IC50 of 46.4 µM. For `CCCC[n+]1ccc2c(c1)[nH]c1ccc(Cl)cc12`, the IC50 was 112 µM.
